According to ChEMBL document CHEMBL3763043, “Synthesis and biological evaluation of new fluorinated and chlorinated indenoisoquinoline topoisomerase I poisons” (Bioorg Med Chem, 2016):

How the values were obtained:
[1] = Cytotoxicity against human HOP62 cells by MTT assay; format: functional; conditions: HOP-62
In short: (§1)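 NCI-60 screen: a single-dose 10 μM pre-test, then a five-concentration assay for promoted compounds. GI₅₀ is the concentration giving 50% growth inhibition versus control, taken from concentration-response curves. GI₅₀ values below the lowest concentration were recorded as 10 nM, and values above the range at the top concentration.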

[2] = Cytotoxicity against human HCT116 cells by MTT assay; format: functional; conditions: HCT-116; in short: as §1
[3] = Cytotoxicity against human SF539 cells by MTT assay; format: functional; conditions: SF-539; in short: as §1
[4] = Cytotoxicity against human UACC62 cells by MTT assay; format: functional; conditions: UACC-62; in short: as §1
[5] = Cytotoxicity against human OVCAR3 cells by MTT assay; format: functional; conditions: OVCAR-3; in short: as §1
[6] = system: SN12C; assay: Cytotoxicity against human SN12C cells by MTT assay; format: functional; in short: as §1
[7] = Cytotoxicity against human DU145 cells by MTT assay; format: functional; conditions: DU-145; in short: as §1
[8] = system: MCF7; assay: Cytotoxicity against human MCF7 cells by MTT assay; format: functional; in short: as §1
[9] = molecular target: T1, DNA topoisomerase 1 (Homo sapiens) (UniProt P11387); assay: Activity at recombinant Top1 (unknown origin) using 3'-[32P]-labeled double-stranded DNA (117 bp) as substrate assessed as induction of DNA cleavage at 0.1 to 100 uM incubated for 20 mins by electrophoretic assay relative to 1 uM camptothecin
T1 sequence (whole entry): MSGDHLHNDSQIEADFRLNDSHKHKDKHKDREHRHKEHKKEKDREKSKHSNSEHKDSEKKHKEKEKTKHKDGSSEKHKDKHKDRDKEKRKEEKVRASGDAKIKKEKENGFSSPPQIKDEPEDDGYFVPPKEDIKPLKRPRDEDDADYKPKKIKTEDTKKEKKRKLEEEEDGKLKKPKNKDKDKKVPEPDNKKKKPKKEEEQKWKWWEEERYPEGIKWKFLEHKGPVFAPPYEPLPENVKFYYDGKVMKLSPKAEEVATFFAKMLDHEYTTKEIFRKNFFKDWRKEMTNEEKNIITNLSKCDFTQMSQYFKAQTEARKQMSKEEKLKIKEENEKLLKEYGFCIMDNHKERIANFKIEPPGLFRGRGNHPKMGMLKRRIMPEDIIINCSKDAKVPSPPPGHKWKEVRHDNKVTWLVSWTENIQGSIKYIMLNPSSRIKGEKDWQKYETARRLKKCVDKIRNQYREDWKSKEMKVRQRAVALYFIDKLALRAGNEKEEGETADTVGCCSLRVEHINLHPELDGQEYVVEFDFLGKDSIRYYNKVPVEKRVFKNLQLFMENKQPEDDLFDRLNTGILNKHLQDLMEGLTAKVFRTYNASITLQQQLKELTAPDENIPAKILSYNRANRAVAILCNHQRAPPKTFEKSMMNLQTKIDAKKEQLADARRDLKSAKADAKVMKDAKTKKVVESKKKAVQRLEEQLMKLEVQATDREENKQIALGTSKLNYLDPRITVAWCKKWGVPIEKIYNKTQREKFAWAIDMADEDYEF

[10] = molecular target: Tyrosyl-DNA phosphodiesterase 1 (Homo sapiens, UniProt Q9NUW8); assay: Inhibition of recombinant TDP1 (unknown origin) using 5'-[32P]-labeled single-stranded DNA oligonucleotide containing 3'-phosphotyrosine (N14Y) as substrate for 15 mins by PAGE assay
Sequence of Tyrosyl-DNA phosphodiesterase 1 (Q9NUW8 whole entry): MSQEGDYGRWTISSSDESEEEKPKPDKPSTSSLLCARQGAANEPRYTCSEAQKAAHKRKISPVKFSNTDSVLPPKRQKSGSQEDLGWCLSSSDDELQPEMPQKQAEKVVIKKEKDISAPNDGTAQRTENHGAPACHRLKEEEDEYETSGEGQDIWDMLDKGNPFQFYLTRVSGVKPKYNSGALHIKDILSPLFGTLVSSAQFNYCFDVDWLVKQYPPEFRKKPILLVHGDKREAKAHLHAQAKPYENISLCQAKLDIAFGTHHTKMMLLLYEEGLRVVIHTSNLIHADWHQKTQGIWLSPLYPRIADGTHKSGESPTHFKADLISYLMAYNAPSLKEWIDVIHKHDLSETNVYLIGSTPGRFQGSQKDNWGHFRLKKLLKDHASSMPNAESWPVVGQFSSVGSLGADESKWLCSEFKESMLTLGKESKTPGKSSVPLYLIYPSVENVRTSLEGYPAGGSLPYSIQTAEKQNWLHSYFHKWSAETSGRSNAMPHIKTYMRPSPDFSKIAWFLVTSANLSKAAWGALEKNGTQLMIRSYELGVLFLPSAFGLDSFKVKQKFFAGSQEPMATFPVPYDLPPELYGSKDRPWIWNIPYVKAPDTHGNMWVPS

[11] = molecular target: T2, Tyrosyl-DNA phosphodiesterase 2 (Homo sapiens, UniProt O95551); assay: Inhibition of recombinant human TDP2 using alpha32P-cordycepin-[…]-labeled 19-mer single-stranded oligonucleotide DNA containing 5'-phosphotyrosine (Y19) for 15 mins by PAGE assay
T2 sequence (O95551 whole entry): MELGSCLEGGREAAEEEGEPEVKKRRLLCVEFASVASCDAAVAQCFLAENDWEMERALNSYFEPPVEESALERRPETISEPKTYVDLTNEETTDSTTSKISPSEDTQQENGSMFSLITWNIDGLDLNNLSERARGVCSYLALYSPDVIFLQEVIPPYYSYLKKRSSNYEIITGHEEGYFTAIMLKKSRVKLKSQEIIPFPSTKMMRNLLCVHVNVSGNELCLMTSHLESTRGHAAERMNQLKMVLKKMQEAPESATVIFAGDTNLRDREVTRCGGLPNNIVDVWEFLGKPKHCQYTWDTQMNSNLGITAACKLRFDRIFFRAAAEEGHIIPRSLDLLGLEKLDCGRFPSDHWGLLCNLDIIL

| SMILES | Activity [9] | IC50 [10] | IC50 [11] | GI50 [1] | GI50 [2] | GI50 [3] | GI50 [4] | GI50 [5] | GI50 [6] | GI50 [7] | GI50 [8] |
| --- | --- | --- | --- | --- | --- | --- | --- | --- | --- | --- | --- |
| O=C1c2cc3c(cc2-c2c1c1ccc(F)cc1c(=O)n2CCCNCCO)OCO3 | 50% | 6.2 µM | 6.3 µM | 36 nM | 19 nM | 41 nM | 28 nM | 76 nM | 107 nM | 33 nM | < 10 nM |
| O=C1c2cc3c(cc2-c2c1c1ccc(Cl)cc1c(=O)n2CCCN1CCOCC1)OCO3 | 20% | – | – | – | – | – | – | – | – | – | – |
| O=C1c2cc3c(cc2-c2c1c1cc(Cl)c(Cl)cc1c(=O)n2CCCn1ccnc1)OCO3 | 20% | – | – | < 10 nM | < 10 nM | < 10 nM | < 10 nM | 43 nM | < 10 nM | < 10 nM | < 10 nM |
| O=C1c2cc3c(cc2-c2c1c1ccc(F)cc1c(=O)n2CCCN1CCOCC1)OCO3 | 20% | – | – | – | – | – | – | – | – | – | – |
| O=C1c2cc3c(cc2-c2c1c1cc(F)c(F)cc1c(=O)n2CCCn1ccnc1)OCO3 | 20% | – | – | < 10 nM | < 10 nM | < 10 nM | < 10 nM | 115 nM | < 10 nM | < 10 nM | < 10 nM |
| O=C1c2cc3c(cc2-c2c1c1ccc(F)cc1c(=O)n2CCCn1ccnc1)OCO3 | 75% | – | – | < 10 nM | < 10 nM | < 10 nM | < 10 nM | 19 nM | < 10 nM | < 10 nM | < 10 nM |
| COc1cc2c3c(n(CCCNCCO)c(=O)c2cc1OC)-c1cc2c(cc1C3=O)OCO2 [LMP-744] | 100% | – | – | 10 nM | 150 nM | 90 nM | – | 1500 nM | 10 nM | – | – |

Second part, led by results:

| Activity [9] | IC50 [10] | IC50 [11] | SMILES | GI50 [1] | GI50 [2] | GI50 [3] | GI50 [4] | GI50 [5] | GI50 [6] | GI50 [7] | GI50 [8] |
| --- | --- | --- | --- | --- | --- | --- | --- | --- | --- | --- | --- |
| 100% | – | – | O=C1c2cc3c(cc2-c2c1c1ccc(F)cc1c(=O)n2C[C@H](O)CO)OCO3 | 49 nM | 79 nM | 51 nM | 45 nM | 182 nM | 76 nM | 102 nM | 32 nM |
| 20% | – | – | O=C1c2cc3c(cc2-c2c1c1ccc(Cl)cc1c(=O)n2C[C@H](O)[C@H](O)[C@H](O)CO)OCO3 | – | – | – | – | – | – | – | – |
| 50% | – | – | O=C1c2cc3c(cc2-c2c1c1ccc(Cl)cc1c(=O)n2CCCn1ccnc1)OCO3 | < 10 nM | < 10 nM | < 10 nM | < 10 nM | 40 nM | < 10 nM | < 10 nM | < 10 nM |
| 50% | – | – | O=C1c2cc3c(cc2-c2c1c1ccc(Cl)cc1c(=O)n2C[C@H](O)CO)OCO3 | 22 nM | 20 nM | 25 nM | 12 nM | 62 nM | 27 nM | 32 nM | < 10 nM |
| 50% | – | – | O=C1c2cc3c(cc2-c2c1c1ccc(F)cc1c(=O)n2C[C@H](O)[C@@H](O)[C@H](O)CO)OCO3 | 32 nM | 35 nM | 29 nM | 25 nM | 100 nM | 79 nM | 51 nM | 12 nM |
| 75% | 6.3 µM | 8.9 µM | O=C1c2cc3c(cc2-c2c1c1ccc(Cl)cc1c(=O)n2CCCNCCO)OCO3 | 71 nM | 105 nM | 240 nM | 43 nM | 1320 nM | 1070 nM | 59 nM | 18 nM |
| 50% | – | – | O=C1c2cc3c(cc2-c2c1c1cc(F)c(F)cc1c(=O)n2C[C@H](O)CO)OCO3 | 22 nM | 37 nM | 29 nM | 15 nM | 224 nM | 33 nM | 41 nM | < 10 nM |
| 50% | – | – | O=C1c2cc3c(cc2-c2c1c1cc(Cl)c(Cl)cc1c(=O)n2C[C@H](O)CO)OCO3 | < 10 nM | < 10 nM | < 10 nM | < 10 nM | 16 nM | < 10 nM | < 10 nM | < 10 nM |
